Assay results as given in ChEMBL document CHEMBL2150988, “Preparation and optimization of new 4-(morpholin-4-yl)-(6-oxo-1,6-dihydropyrimidin-2-yl)amide derivatives as PI3Kβ inhibitors” (Bioorg Med Chem Lett, 2012).
pIC50: −log10 of the molar value. Values after ≈ are worked out from the molar mass of the structure shown.

Assays:
[1] = biological target: Phosphatidylinositol 4,5-bisphosphate 3-kinase catalytic subunit alpha isoform (Homo sapiens, UniProt P42336); assay: Inhibition of PI3Kalpha
[2] = biological target: Phosphatidylinositol 4,5-bisphosphate 3-kinase catalytic subunit beta isoform (Homo sapiens, UniProt P42338); assay: Inhibition of PI3Kbeta
[3] = biological target: T1, Phosphatidylinositol 4,5-bisphosphate 3-kinase catalytic subunit delta isoform (Homo sapiens, UniProt O00329); assay: Inhibition of PI3Kdelta
T1 sequence (O00329 whole entry): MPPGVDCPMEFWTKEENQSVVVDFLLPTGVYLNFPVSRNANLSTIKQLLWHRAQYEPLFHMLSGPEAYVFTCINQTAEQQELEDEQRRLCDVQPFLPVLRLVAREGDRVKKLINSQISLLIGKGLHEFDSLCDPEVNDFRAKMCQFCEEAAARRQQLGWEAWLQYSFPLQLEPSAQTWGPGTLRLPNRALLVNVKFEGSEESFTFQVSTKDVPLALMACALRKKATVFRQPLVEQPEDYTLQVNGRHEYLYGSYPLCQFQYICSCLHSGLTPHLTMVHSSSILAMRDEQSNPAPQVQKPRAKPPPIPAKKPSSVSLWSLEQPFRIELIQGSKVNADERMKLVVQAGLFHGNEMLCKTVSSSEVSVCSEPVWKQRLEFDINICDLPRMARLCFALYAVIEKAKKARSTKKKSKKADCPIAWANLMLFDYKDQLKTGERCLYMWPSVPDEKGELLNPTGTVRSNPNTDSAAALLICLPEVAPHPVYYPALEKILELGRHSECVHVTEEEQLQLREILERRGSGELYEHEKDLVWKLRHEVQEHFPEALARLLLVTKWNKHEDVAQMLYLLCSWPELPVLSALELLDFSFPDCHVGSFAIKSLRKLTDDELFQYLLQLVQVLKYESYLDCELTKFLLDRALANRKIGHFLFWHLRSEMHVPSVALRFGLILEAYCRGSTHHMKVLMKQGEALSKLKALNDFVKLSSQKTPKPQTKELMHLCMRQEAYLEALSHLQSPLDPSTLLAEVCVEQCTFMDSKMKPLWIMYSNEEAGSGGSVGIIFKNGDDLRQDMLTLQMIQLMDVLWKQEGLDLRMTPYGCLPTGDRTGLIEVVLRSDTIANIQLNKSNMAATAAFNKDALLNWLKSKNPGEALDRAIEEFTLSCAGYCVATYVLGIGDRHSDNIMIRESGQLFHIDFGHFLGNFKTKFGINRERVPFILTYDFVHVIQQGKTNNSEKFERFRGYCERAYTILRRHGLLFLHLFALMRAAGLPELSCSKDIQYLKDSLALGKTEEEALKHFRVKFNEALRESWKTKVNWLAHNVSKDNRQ

[4] = biological target: Phosphatidylinositol 4,5-bisphosphate 3-kinase catalytic subunit gamma isoform (Homo sapiens, UniProt P48736); assay: Inhibition of PI3Kgamma
[5] = Inhibition of Akt phosphorylation at S473 in PTEN deficient human PC3 cells; type: cell-based; conditions: PC-3
[6] = Equilibrium solubility of the compound in phosphate buffer at pH 7.4 after 16 hrs by HPLC analysis; type: physicochemical
[7] = Apparent permeability across human Caco2/TC7 cells; type: ADME, cell-based; conditions: Caco-2
In short: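 Caco-2 TC7 clone monolayers; transport measured in both apical-to-basolateral and basolateral-to-apical directions, giving Papp (nm/s) and an efflux ratio.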

[8] = Efflux ratio of permeability […] in human Caco2/TC7 cells; type: ADME, cell-based
In short: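 Caco-2 TC7 clone cells grown as a monolayer; compound transport measured in both directions, apical to basolateral (A–B) and basolateral to apical (B–A); apparent permeability (Papp) read out, and efflux ratio derived from the two directional measurements.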

[9] = Drug metabolism in mouse liver microsomes after 20 mins; type: ADME, Microsome; conditions: read-out: Drug metabolism
In short: (§1)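 Liver microsomes (human or mouse) incubated with compound for 20 min; %lability reported as % of compound metabolized.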

[10] = Drug metabolism in human liver microsomes after 20 mins; type: ADME, Microsome; conditions: read-out: Drug metabolism; in short: as §1
Cytochrome P450 3A4 = Cytochrome P450 3A4 (Homo sapiens, UniProt P08684); assay: Inhibition of human recombinant CYP3A4; type: ADME
[11] = Oral bioavailability in SCID mouse at 10 mg/kg; type: ADME, organism-based; conditions: in vivo
Mus musculus [12] = assay: Hepatic clearance in SCID mouse at 3 mg/kg, iv; type: ADME, organism-based, Liver; parameters: dose 3 mg/kg, route intravenous; conditions: in vivo
[13] = Volume of distribution at steady state in SCID mouse at 3 mg/kg, iv; type: ADME, organism-based; parameters: dose 3 mg/kg, route intravenous; conditions: in vivo, read-out: Vdss
[14] = Terminal elimination half life in SCID mouse at 10 mg/kg, po; type: ADME, organism-based; parameters: dose 10 mg/kg, route oral; conditions: in vivo, read-out: beta t1/2 (converted)
[15] = Plasma concentration in SCID mouse xenografted with PTEN deficient human PC3 cells at 30 mg/kg, po administered as solution after 1 hr; type: ADME, organism-based, PC-3; parameters: dose 30 mg/kg, route oral
In short: (§2)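 SCID mice bearing PTEN-deficient PC3 prostate tumor xenografts given a single oral dose, either 30 mg/kg in solution or 244 mg/kg in suspension; drug levels in plasma and tumor measured at 1 and 6 h after dosing.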

[16] = Plasma concentration in SCID mouse xenografted with PTEN deficient human PC3 cells at 30 mg/kg, po administered as solution after 6 hrs; type: ADME, organism-based, PC-3; parameters: dose 30 mg/kg, route oral; in short: as §2
[17] = Plasma concentration in SCID mouse xenografted with PTEN deficient human PC3 cells at 244 mg/kg, po administered as suspension after 1 hr; type: ADME, organism-based, PC-3; parameters: dose 244 mg/kg, route oral; in short: as §2
[18] = Plasma concentration in SCID mouse xenografted with PTEN deficient human PC3 cells at 244 mg/kg, po administered as suspension after 6 hrs; type: ADME, organism-based, PC-3; parameters: dose 244 mg/kg, route oral; in short: as §2
[19] = Drug uptake in PTEN deficient human PC3 cells xenografted SCID mouse tumor at 30 mg/kg, po administered as solution after 1 hr; type: ADME, organism-based, Neoplasm, PC-3; parameters: dose 30 mg/kg, route oral; conditions: tumor (PC3 xenograft), read-out: Drug uptake; in short: as §2
[20] = Drug uptake in PTEN deficient human PC3 cells xenografted SCID mouse tumor at 30 mg/kg, po administered as solution after 6 hrs; type: ADME, organism-based, Neoplasm, PC-3; parameters: dose 30 mg/kg, route oral; conditions: tumor (PC3 xenograft), read-out: Drug uptake; in short: as §2
[21] = Drug uptake in PTEN deficient human PC3 cells xenografted SCID mouse tumor at 244 mg/kg, po administered as suspension after 1 hr; type: ADME, organism-based, Neoplasm, PC-3; parameters: dose 244 mg/kg, route oral; conditions: tumor (PC3 xenograft), read-out: Drug uptake; in short: as §2
[22] = Drug uptake in PTEN deficient human PC3 cells xenografted SCID mouse tumor at 244 mg/kg, po administered as suspension after 6 hrs; type: ADME, organism-based, Neoplasm, PC-3; parameters: dose 244 mg/kg, route oral; conditions: tumor (PC3 xenograft), read-out: Drug uptake; in short: as §2
Mus musculus [23] = assay: Inhibition of Akt phosphorylation at T308 in PTEN deficient human PC3 cells xenografted SCID mouse tumor at 30 mg/kg, po administered as solution after 1 hr; type: functional; conditions: PC-3, 1 h
Mus musculus [24] = assay: Inhibition of Akt phosphorylation at S473 in PTEN deficient human PC3 cells xenografted SCID mouse tumor at 30 mg/kg, po administered as solution after 1 hr; type: functional; conditions: PC-3, 1 h
Mus musculus [25] = assay: Inhibition of Akt phosphorylation at T308 in PTEN deficient human PC3 cells xenografted SCID mouse tumor at 30 mg/kg, po administered as solution after 6 hrs; type: functional; conditions: PC-3, 6 h
Mus musculus [26] = assay: Inhibition of Akt phosphorylation at S473 in PTEN deficient human PC3 cells xenografted SCID mouse tumor at 30 mg/kg, po administered as solution after 6 hrs; type: functional; conditions: PC-3, 6 h
Mus musculus [27] = assay: Inhibition of Akt phosphorylation at T308 in PTEN deficient human PC3 cells xenografted SCID mouse tumor at 244 mg/kg, po administered as suspension after 1 hr; type: functional; conditions: PC-3, 1 h
Mus musculus [28] = assay: Inhibition of Akt phosphorylation at S473 in PTEN deficient human PC3 cells xenografted SCID mouse tumor at 244 mg/kg, po administered as suspension after 1 hr; type: functional; conditions: PC-3, 1 h
Mus musculus [29] = assay: Inhibition of Akt phosphorylation at T308 in PTEN deficient human PC3 cells xenografted SCID mouse tumor at 244 mg/kg, po administered as suspension after 6 hrs; type: functional; conditions: PC-3, 6 h
Mus musculus [30] = assay: Inhibition of Akt phosphorylation at S473 in PTEN deficient human PC3 cells xenografted SCID mouse tumor at 244 mg/kg, po administered as suspension after 6 hrs; type: functional; conditions: PC-3, 6 h

Phosphatidylinositol 4,5-bisphosphate 3-kinase catalytic subunit alpha isoform, sequence (P42336 whole entry, canonical isoform): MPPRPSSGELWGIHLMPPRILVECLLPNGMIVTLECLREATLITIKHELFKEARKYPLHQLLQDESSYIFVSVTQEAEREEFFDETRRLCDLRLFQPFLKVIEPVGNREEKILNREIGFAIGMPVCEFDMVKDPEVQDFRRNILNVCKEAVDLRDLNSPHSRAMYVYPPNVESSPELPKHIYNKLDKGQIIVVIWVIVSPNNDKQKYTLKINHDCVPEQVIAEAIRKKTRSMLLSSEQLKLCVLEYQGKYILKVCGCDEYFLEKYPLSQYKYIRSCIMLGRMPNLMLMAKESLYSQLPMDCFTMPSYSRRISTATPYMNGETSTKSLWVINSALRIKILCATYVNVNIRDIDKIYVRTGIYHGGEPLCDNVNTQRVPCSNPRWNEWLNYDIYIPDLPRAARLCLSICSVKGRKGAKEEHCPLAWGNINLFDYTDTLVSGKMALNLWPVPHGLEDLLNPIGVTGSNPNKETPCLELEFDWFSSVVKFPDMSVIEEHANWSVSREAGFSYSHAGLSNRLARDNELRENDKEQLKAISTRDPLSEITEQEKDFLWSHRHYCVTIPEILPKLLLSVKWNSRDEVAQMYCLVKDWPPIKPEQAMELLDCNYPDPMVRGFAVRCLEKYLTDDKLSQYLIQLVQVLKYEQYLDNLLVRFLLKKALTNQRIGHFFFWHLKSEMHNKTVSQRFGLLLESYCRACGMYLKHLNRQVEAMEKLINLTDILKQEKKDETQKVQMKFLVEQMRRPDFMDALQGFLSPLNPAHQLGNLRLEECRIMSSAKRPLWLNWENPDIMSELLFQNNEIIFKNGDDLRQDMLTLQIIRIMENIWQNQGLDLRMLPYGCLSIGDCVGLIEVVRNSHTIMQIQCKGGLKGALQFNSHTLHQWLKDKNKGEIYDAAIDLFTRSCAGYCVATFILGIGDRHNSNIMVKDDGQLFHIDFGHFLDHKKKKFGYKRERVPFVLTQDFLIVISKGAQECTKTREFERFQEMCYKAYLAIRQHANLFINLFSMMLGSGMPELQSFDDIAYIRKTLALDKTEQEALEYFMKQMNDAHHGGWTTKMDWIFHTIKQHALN
Phosphatidylinositol 4,5-bisphosphate 3-kinase catalytic subunit gamma isoform, sequence (P48736 whole entry, canonical isoform): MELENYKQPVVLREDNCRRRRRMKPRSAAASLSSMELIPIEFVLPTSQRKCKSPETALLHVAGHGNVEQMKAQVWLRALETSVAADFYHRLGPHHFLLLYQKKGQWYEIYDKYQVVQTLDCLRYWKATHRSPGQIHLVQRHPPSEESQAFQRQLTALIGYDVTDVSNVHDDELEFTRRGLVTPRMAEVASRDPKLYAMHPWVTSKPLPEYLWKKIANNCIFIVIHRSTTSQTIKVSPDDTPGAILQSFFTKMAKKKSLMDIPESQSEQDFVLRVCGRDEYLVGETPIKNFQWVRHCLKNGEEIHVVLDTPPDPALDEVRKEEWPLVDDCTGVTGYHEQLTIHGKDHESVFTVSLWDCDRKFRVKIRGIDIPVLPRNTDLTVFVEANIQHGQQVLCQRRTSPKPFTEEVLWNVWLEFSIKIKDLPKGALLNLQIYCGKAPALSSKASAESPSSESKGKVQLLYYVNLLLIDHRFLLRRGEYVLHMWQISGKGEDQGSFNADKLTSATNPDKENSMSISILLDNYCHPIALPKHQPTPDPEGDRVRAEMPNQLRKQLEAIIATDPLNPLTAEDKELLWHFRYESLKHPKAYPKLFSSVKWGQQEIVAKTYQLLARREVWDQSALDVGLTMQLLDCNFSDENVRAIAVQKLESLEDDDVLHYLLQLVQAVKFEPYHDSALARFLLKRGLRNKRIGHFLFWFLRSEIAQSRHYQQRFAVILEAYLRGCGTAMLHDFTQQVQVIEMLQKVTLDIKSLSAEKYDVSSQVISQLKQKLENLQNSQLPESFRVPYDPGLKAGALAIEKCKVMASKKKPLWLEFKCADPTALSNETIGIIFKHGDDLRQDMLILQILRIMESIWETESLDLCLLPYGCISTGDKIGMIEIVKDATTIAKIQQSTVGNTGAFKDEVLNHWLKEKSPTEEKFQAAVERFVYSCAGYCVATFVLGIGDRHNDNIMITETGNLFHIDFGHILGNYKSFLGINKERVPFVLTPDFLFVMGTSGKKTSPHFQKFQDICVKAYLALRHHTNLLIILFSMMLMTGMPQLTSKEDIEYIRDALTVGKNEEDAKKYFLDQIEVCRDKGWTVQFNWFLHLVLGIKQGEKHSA
Cytochrome P450 3A4, sequence (P08684 whole entry): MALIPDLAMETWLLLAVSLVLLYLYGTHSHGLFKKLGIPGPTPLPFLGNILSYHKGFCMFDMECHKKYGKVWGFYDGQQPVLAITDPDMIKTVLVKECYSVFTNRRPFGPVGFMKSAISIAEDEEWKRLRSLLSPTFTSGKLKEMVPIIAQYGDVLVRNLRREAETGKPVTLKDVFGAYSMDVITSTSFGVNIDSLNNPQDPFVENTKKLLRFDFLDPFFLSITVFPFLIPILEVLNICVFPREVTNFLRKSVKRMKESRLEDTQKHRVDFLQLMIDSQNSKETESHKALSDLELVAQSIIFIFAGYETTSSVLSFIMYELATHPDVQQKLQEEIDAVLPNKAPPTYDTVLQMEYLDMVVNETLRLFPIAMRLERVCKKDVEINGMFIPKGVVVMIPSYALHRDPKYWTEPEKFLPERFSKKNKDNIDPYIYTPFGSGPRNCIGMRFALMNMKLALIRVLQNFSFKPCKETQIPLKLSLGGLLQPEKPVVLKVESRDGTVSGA
Phosphatidylinositol 4,5-bisphosphate 3-kinase catalytic subunit beta isoform, sequence (P42338 whole entry, canonical isoform): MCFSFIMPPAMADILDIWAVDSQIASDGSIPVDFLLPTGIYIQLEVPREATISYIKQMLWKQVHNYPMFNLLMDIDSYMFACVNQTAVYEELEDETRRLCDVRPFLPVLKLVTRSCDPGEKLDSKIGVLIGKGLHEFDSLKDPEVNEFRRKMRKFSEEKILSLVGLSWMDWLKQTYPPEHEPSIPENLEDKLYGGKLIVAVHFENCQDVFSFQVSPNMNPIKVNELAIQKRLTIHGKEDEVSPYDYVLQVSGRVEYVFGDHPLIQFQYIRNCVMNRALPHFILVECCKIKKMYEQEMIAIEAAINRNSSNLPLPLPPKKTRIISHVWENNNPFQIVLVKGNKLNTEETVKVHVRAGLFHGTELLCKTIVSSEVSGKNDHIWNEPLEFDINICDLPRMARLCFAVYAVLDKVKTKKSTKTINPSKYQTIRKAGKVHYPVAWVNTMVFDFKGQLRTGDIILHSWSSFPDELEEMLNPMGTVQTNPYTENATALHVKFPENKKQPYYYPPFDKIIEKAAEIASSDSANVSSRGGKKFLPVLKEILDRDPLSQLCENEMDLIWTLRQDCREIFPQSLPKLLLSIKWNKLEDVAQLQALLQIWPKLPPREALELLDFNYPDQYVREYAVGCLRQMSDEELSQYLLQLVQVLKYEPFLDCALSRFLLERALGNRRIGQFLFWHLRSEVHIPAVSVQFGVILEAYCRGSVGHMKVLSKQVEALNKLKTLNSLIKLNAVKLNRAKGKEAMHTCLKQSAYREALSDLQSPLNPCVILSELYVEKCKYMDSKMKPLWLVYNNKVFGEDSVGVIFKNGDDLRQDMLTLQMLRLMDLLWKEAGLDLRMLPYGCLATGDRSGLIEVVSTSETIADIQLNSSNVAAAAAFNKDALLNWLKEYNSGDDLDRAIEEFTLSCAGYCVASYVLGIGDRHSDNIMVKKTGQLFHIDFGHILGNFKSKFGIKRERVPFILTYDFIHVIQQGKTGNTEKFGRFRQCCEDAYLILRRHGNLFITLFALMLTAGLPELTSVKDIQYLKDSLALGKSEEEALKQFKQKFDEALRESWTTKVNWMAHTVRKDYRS

- pIC50 [1]: < 5.00
- pIC50 [2]: 7.38
- pIC50 [3]: 5.66
- pIC50 [4]: 5.08
- pIC50 [5]: 7.10
- solubility thermodynamic at 16 h [6]: 5 µM (≈ 1.9 µg/mL)
- Papp [7]: 66 nm/s
- Ratio [8]: 4
- metabolised at 20 min [9]: 12%
- metabolised at 20 min [10]: 44%
- pIC50 (Cytochrome P450 3A4): < 4.40
- bioavailability [11]: 52%
- CLH (Mus musculus [12]): 1.6 L/h/kg
- Vd [13]: 1.3 L/kg
- half-life [14]: 1.4 h
- concentration at 1 h [15]: 10 µM
- concentration at 6 h [16]: 0.4 µM
- concentration at 1 h [17]: 4.5 µM
- concentration at 6 h [18]: 1.6 µM
- concentration at 1 h [19]: 11 µM
- concentration at 6 h [20]: 1 µM
- concentration at 1 h [21]: 6 µM
- concentration at 6 h [22]: 1.7 µM
Structure (SMILES): Cn1c(CC(=O)Nc2ccc(F)c(Cl)c2)nc(N2CCOCC2)cc1=O
- inhibition in vivo at 30 mg/kg (Mus musculus [23]): 86%
- inhibition in vivo at 30 mg/kg (Mus musculus [24]): 91%
- inhibition in vivo at 30 mg/kg (Mus musculus [25]): 23%
- inhibition in vivo at 30 mg/kg (Mus musculus [26]): 0%
- inhibition in vivo at 244 mg/kg (Mus musculus [27]): 63%
- inhibition in vivo at 244 mg/kg (Mus musculus [28]): 73%
- inhibition in vivo at 244 mg/kg (Mus musculus [29]): 0%
- inhibition in vivo at 244 mg/kg (Mus musculus [30]): 0%
